Bioassay records (PubChem)
Lung fibro prol = blocks proliferation of human lung fibroblasts. LL 47 human lung fibroblast viability, ATP luminescence; hits give low values. viability, % at 10 µM. hit rate 1.1% among 85,000;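 active = viability at or below 50% in the single dose screen; inactive = viability above 50%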;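 also: compound exposure lasted 72 h before the ATP readout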
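Material: human LL 47 lung fibroblast cells; quantity: 1,150 cells/well; medium: IMEM plus 15% FBS; doses: 0.1% DMSO in all compound wells; timing: overnight attachment after seeding, then 72 h compound exposure at 37 °C; detection: CellTiter-Glo luminescence; measure: % viability of median cell-only signal; controls: cell-only wells, no compound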
H69AR growth 86K = blocks growth of human H69AR lung tumor cells; H69AR lung tumor viability, ATP luminescence, 72 h; hits give low values; viability, % at 10 µM; hit rate 6% among 85,000; AID 598;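 active = viability at or below 40%; inactive = viability above 40%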;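 also: multidrug resistant small cell line overexpressing MRP-1 efflux transporter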
bCat KO growth = beta-catenin-lacking colon tumor cell growth suppression; HCT116 beta-catenin knockout viability, CellTiter-Glo, 60 h; hits give low values; viability, % at 10 µM; hit rate 1.5% among 140,000;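 active = viability at or under a set limit, the compound median less 4 SD, cut at about 6% in these data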
HUVEC prolif 384 = human endothelial cell proliferation inhibition | HUVEC proliferation, CellTiter-Glo luminescence, 72 h; hits give low values | viability, % at 10 µM (by protocol) | hit rate 1.1% among 86,000;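 active = viability at or below 30%; inactive = viability above 30%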
PTEN del growth = PTEN-deleted cell growth suppression; HCT116 PTEN-null viability, CellTiter-Glo, 60 h; hits give low values; viability, % at 10 µM; hit rate 1.2% among 140,000; AID 827;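 active = viability at or below a set limit, 4 SD under the median of all tested compounds, cut at about 3.7% in these data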;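 also: PTEN knockout HCT116 line with beta catenin targeted HCT116 as companion control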
Of the large screens only hits and unclear results are named; the others gave an inactive call. The sample as a whole holds a higher share of hits than the screen did.

Cc1nc2ccc(-c3nc4ccccc4o3)cc2[nH]1	none
CCCCCOP(=O)(OCCCCC)C1(NS(=O)(=O)c2ccccc2)C=CC(=O)c2ccccc21 (stereo not drawn)	H69AR growth 86K 18.7
O=C(c1ccco1)N1CCN(c2ncnc3c2[nH]c2ccc(Br)cc23)CC1	H69AR growth 86K 38
Clc1ccc(-c2nnc(-c3ccccc3)c(N3CCSCC3)n2)cc1	none (no result: Lung fibro prol, H69AR growth 86K, HUVEC prolif 384)
CCN(CC)c1ccc(Nc2nc(N3CCOCC3)c3ccccc3n2)cc1	H69AR growth 86K 32
CCn1c(=NC(=O)CSC(C)=O)sc2cc(F)ccc21	H69AR growth 86K 28
O=C1C(Cl)=C(Nc2ccccc2)C(=O)c2ccccc21	bCat KO growth 1.1, PTEN del growth 1.0 (no result: Lung fibro prol, H69AR growth 86K, HUVEC prolif 384)
COc1cccc2c1C(=O)c1c(O)c3c(c(O)c1C2=O)C[C@@](O)(C(=O)CO)C[C@@H]3O[C@H]1C[C@H](N)[C@H](O)[C@H](C)O1	bCat KO growth 4.1 (no result: Lung fibro prol, H69AR growth 86K, HUVEC prolif 384)
CN(C)C(=O)CCN1CCOCC1	none
CCOC(=O)Cc1c(C)nc2c(-c3cccc(Br)c3)c[nH]n2c1=O	H69AR growth 86K 28, HUVEC prolif 384 4.7
Cc1cccc(-c2c3c(=O)n(C)c(=O)n(C)c3cn2C2CCCCC2)c1	H69AR growth 86K 23
COc1ccc(Cl)cc1N1CCN(CCNC(=O)Nc2ccccc2C)CC1	H69AR growth 86K 19.2, HUVEC prolif 384 5.3
CCN1C(=O)/C(=C2/C=Cc3ccccc3N2C)OC1=S	H69AR growth 86K 28
Cc1cc(C)c(C(=O)CSC2=NC(N)=C(C#N)C3(CCCCC3)C2C(N)=O)cc1C (stereo not drawn)	H69AR growth 86K 12
NS(=O)(=O)c1ccc(CCNc2nc(CN3CCOCC3)nc3sc4c(c23)CCC4)cc1	H69AR growth 86K 16.4 (no result: bCat KO growth, PTEN del growth)
CCOc1ccc(-c2nnc3sc(-c4c(OC)cccc4OC)nn23)cc1	H69AR growth 86K 35 (no result: bCat KO growth, PTEN del growth)
CC(NC(=O)C(C(=O)c1cccc([N+](=O)[O-])c1)n1cc(Cl)ccc1=O)c1ccccc1 (stereo not drawn)	none (no result: Lung fibro prol, H69AR growth 86K, HUVEC prolif 384)
Cn1c(N)c(C(=O)COC(=O)CNS(=O)(=O)c2ccc(Cl)c(Cl)c2)c(=O)n(C)c1=O	none (no result: Lung fibro prol, H69AR growth 86K, HUVEC prolif 384)
CC1=C(C#N)c2nc(N)c(C#N)c(C)c2/C1=C\c1ccc(C)cc1	Lung fibro prol 3.3, bCat KO growth 3.2, HUVEC prolif 384 4.3, PTEN del growth 1.9
CSc1nc(-c2ccco2)nn1S(C)(=O)=O	none
Cc1ccc(NC(=O)C(Nc2cccc(C)c2)c2ccccc2)cc1 (stereo not drawn)	none (no result: Lung fibro prol, H69AR growth 86K, HUVEC prolif 384)
Clc1ccc(SCCCCN2CCNCC2)cc1	none (no result: Lung fibro prol, H69AR growth 86K, HUVEC prolif 384)
COCCn1c(SCC(=O)Nc2cc(C)nn2-c2ccccc2)nnc1-c1ccncc1	none (no result: Lung fibro prol, H69AR growth 86K, HUVEC prolif 384)
Cc1ccccc1S(=O)(=O)Cc1ccc(C(=O)N2CCN(c3ncccn3)CC2)o1	none
O=C(Nc1ccc(Cl)cc1)Nc1ccc2c(c1)N1CCN=C1S2	H69AR growth 86K 35
COc1ccc(C(C(=O)NC2CCCCC2)N(C(=O)CCl)c2ccc(OC)cc2)cc1 (stereo not drawn)	bCat KO growth 1.4, PTEN del growth 0.8 (no result: Lung fibro prol, H69AR growth 86K, HUVEC prolif 384)
Oc1ccc(O)c(-c2cnns2)c1	none (no result: Lung fibro prol, H69AR growth 86K, HUVEC prolif 384)
Cc1occc1C(=O)Nc1sc2c(c1C(N)=O)CCC(C(C)(C)C)C2 (stereo not drawn)	none
CC/C(=N/N=C(\CC)c1ccccc1)c1ccccc1	none (no result: Lung fibro prol, H69AR growth 86K, HUVEC prolif 384)
COc1ccc(Br)cc1C(=O)Nc1ccc(NC(=O)c2ccco2)cc1	none
Cn1c(N/N=C2\CCCc3ccccc32)nc2c1c(=O)n(Cc1ccc(F)cc1)c(=O)n2C	bCat KO growth 1.2, PTEN del growth 1.2 (no result: Lung fibro prol, H69AR growth 86K, HUVEC prolif 384)
O=C(CN1CCN(S(=O)(=O)c2ccc(F)cc2)CC1)Nc1ccc2c(c1)OCCO2	none
COc1cccc(-n2c(SCC(=O)Nc3cc(C)on3)nc3c([nH]c4ccccc43)c2=O)c1	none
CCOC(=O)C1=C(NC(=O)c2ccc(Br)o2)Nc2ccccc2N=C1	H69AR growth 86K 31
C/C=C/COC(=O)c1[nH]c2c(c1C)C(=O)CC(c1ccc(N(C)C)cc1)C2 (stereo not drawn)	H69AR growth 86K 29.2
CC(=O)Nc1sc(C)c(C)c1C(=O)OCC(=O)Nc1cc(S(=O)(=O)N2CCCCC2)ccc1Cl	PTEN del growth 3.1 (no result: Lung fibro prol, H69AR growth 86K, HUVEC prolif 384)
N#C/C(=C\c1ccc(-c2ccccc2)o1)C(=O)Nn1cnnc1	none (no result: Lung fibro prol, H69AR growth 86K, HUVEC prolif 384)
CCOc1cc(/C=N/N=C(\N)c2nonc2N)cc(Br)c1OCc1cccc2ccccc12	Lung fibro prol 41, H69AR growth 86K 13, HUVEC prolif 384 7.5
CN(CC(=O)Nc1nc2ccccc2s1)S(=O)(=O)c1ccc(Cl)cc1	H69AR growth 86K 36
CC1(C)CC(=O)c2sc(NC(=O)c3cccs3)nc2C1	none
c1ccc(CN2CCN(c3nc(-c4ccccc4)nc(-n4ccnc4)n3)CC2)cc1	none
Cc1ccc(Nc2nc(CSc3nnc(-c4ccc(F)cc4)n3C)cs2)cc1	none (no result: Lung fibro prol, H69AR growth 86K, HUVEC prolif 384)
Cc1cc(C)cc(NC(=O)CSc2nc(N)c(NC(=O)c3cccs3)c(=O)[nH]2)c1	none (no result: Lung fibro prol, H69AR growth 86K, HUVEC prolif 384)
Cc1c(CN(C)C)c2c(n1Cc1ccccc1)C(=O)c1ccc(Br)cc1-2	Lung fibro prol 46, H69AR growth 86K 5.5, HUVEC prolif 384 22
C=CCn1c(SCC(=O)NC2CCCc3ccccc32)nnc1-c1ccncc1 (stereo not drawn)	none (no result: Lung fibro prol, H69AR growth 86K, HUVEC prolif 384)
N#CC1=C(N)C(C#N)(C#N)C(c2cccnc2)C2CC(c3ccccc3)CC=C12 (stereo not drawn)	Lung fibro prol 44, H69AR growth 86K 1.6, HUVEC prolif 384 5.9
COc1cccc(OCc2nc3ccccc3[nH]2)c1	none
CCN(Cc1ccccc1)S(=O)(=O)c1ccc2oc(C(=O)O)c(C)c2c1	none
